Data taken from ChEMBL document CHEMBL4387724, “2-Pyridineformamide N(4)-ring incorporated thiosemicarbazones inhibit MCF-7 cells by inhibiting JNK pathway” (Bioorg Med Chem Lett, 2019).

Columns and labels:
[1] = tested on: MCF7; test: Cytotoxicity against human MCF7 cells assessed as reduction in cell growth incubated for 72 hrs by MTT assay; format: functional, cell-based; conditions: MCF7, 72 h
In short: (§1)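 Cells grown in DMEM with 10% FBS and penicillin-streptomycin at 37 °C, 5% CO2, seeded at 3000 cells/well and attached overnight. Screening series given at 1, 3, 10, 100 μM; follow-up agent at 100 nM–3 μM; both 72 h, with 0.1% DMSO vehicle. MTT (5 mg/mL stock) added for 3 h at 37 °C, formazan dissolved in DMSO, absorbance read at 570 nm. Viability expressed as % of DMSO-treated wells from replicates.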

[2] = tested on: A-431; test: Cytotoxicity against human A431 cells assessed as reduction in cell growth incubated for 72 hrs by MTT assay; format: functional, cell-based; conditions: A-431, 72 h; in short: as §1
[3] = tested on: A-375; test: Cytotoxicity against human A375 cells assessed as reduction in cell growth incubated for 72 hrs by MTT assay; format: functional, cell-based; conditions: A-375, 72 h; in short: as §1
[4] = tested on: HeLa; test: Cytotoxicity against human HeLa cells assessed as reduction in cell growth incubated for 72 hrs by MTT assay; format: functional, cell-based; in short: as §1
[5] = tested on: A-375; test: Cytotoxicity against human A375 cells assessed as reduction in cell growth at 1 uM incubated for 72 hrs by MTT assay relative to control; format: functional; conditions: A-375, 72 h, read-out: GI; in short: as §1
[6] = tested on: A-375; test: Cytotoxicity against human A375 cells assessed as reduction in cell growth at 3 uM incubated for 72 hrs by MTT assay relative to control; format: functional; conditions: A-375, 72 h, read-out: GI; in short: as §1
[7] = tested on: A-375; test: Cytotoxicity against human A375 cells assessed as reduction in cell growth at 10 uM incubated for 72 hrs by MTT assay relative to control; format: functional; conditions: A-375, 72 h, read-out: GI; in short: as §1
[8] = tested on: A-375; test: Cytotoxicity against human A375 cells assessed as reduction in cell growth at 30 uM incubated for 72 hrs by MTT assay relative to control; format: functional; conditions: A-375, 72 h, read-out: GI
[9] = tested on: A-375; test: Cytotoxicity against human A375 cells assessed as reduction in cell growth at 100 uM incubated for 72 hrs by MTT assay relative to control; format: functional; conditions: A-375, 72 h, read-out: GI; in short: as §1
[10] = tested on: A-431; test: Cytotoxicity against human A431 cells assessed as reduction in cell growth at 1 uM incubated for 72 hrs by MTT assay relative to control; format: functional; conditions: A-431, 72 h, read-out: GI; in short: as §1
[11] = tested on: A-431; test: Cytotoxicity against human A431 cells assessed as reduction in cell growth at 3 uM incubated for 72 hrs by MTT assay relative to control; format: functional; conditions: A-431, 72 h, read-out: GI; in short: as §1
[12] = tested on: A-431; test: Cytotoxicity against human A431 cells assessed as reduction in cell growth at 10 uM incubated for 72 hrs by MTT assay relative to control; format: functional; conditions: A-431, 72 h, read-out: GI; in short: as §1
[13] = tested on: A-431; test: Cytotoxicity against human A431 cells assessed as reduction in cell growth at 30 uM incubated for 72 hrs by MTT assay relative to control; format: functional; conditions: A-431, 72 h, read-out: GI
[14] = tested on: A-431; test: Cytotoxicity against human A431 cells assessed as reduction in cell growth at 100 uM incubated for 72 hrs by MTT assay relative to control; format: functional; conditions: A-431, 72 h, read-out: GI; in short: as §1
[15] = tested on: HeLa; test: Cytotoxicity against human HeLa cells assessed as reduction in cell growth at 1 uM incubated for 72 hrs by MTT assay relative to control; format: functional; conditions: read-out: GI; in short: as §1
[16] = tested on: HeLa; test: Cytotoxicity against human HeLa cells assessed as reduction in cell growth at 3 uM incubated for 72 hrs by MTT assay relative to control; format: functional; conditions: read-out: GI; in short: as §1
[17] = tested on: HeLa; test: Cytotoxicity against human HeLa cells assessed as reduction in cell growth at 10 uM incubated for 72 hrs by MTT assay relative to control; format: functional; conditions: read-out: GI; in short: as §1
[18] = tested on: HeLa; test: Cytotoxicity against human HeLa cells assessed as reduction in cell growth at 30 uM incubated for 72 hrs by MTT assay relative to control; format: functional; conditions: read-out: GI
[19] = tested on: HeLa; test: Cytotoxicity against human HeLa cells assessed as reduction in cell growth at 100 uM incubated for 72 hrs by MTT assay relative to control; format: functional; conditions: read-out: GI; in short: as §1
[20] = tested on: MCF7; test: Cytotoxicity against human MCF7 cells assessed as reduction in cell growth at 1 uM incubated for 72 hrs by MTT assay relative to control; format: functional; conditions: MCF7, 72 h, read-out: GI; in short: as §1
[21] = tested on: MCF7; test: Cytotoxicity against human MCF7 cells assessed as reduction in cell growth at 3 uM incubated for 72 hrs by MTT assay relative to control; format: functional; conditions: MCF7, 72 h, read-out: GI; in short: as §1
[22] = tested on: MCF7; test: Cytotoxicity against human MCF7 cells assessed as reduction in cell growth at 10 uM incubated for 72 hrs by MTT assay relative to control; format: functional; conditions: MCF7, 72 h, read-out: GI; in short: as §1
[23] = tested on: MCF7; test: Cytotoxicity against human MCF7 cells assessed as reduction in cell growth at 30 uM incubated for 72 hrs by MTT assay relative to control; format: functional; conditions: MCF7, 72 h, read-out: GI
[24] = tested on: MCF7; test: Cytotoxicity against human MCF7 cells assessed as reduction in cell growth at 100 uM incubated for 72 hrs by MTT assay relative to control; format: functional; conditions: MCF7, 72 h, read-out: GI; in short: as §1

Row | SMILES | IC50 [1] | IC50 [2] | IC50 [3] | IC50 [4] | inhibition of growth at 1 µM [5] | inhibition of growth at 3 µM [6] | inhibition of growth at 10 µM [7] | inhibition of growth at 30 µM [8] | inhibition of growth at 100 µM [9] | inhibition of growth at 1 µM [10] | inhibition of growth at 3 µM [11] | inhibition of growth at 10 µM [12] | inhibition of growth at 30 µM [13] | inhibition of growth at 100 µM [14] | inhibition of growth at 1 µM [15] | inhibition of growth at 3 µM [16] | inhibition of growth at 10 µM [17] | inhibition of growth at 30 µM [18] | inhibition of growth at 100 µM [19] | inhibition of growth at 1 µM [20] | also measured
1 | N/C(=N\NC(=S)N1CCOCC1)c1ccc(F)cn1 | 22.1 µM | 4 µM | 1.5 µM | 1.7 µM | 44.5% | 66.4% | 70.3% | 85.9% | 86.2% | 31.8% | 47% | 66.9% | 82.3% | 85.6% | 21.4% | 59.7% | 81.9% | 84.5% | 81.2% | 12.4% | inhibition of growth at 3 µM [21]: 33.9%; inhibition of growth at 10 µM [22]: 39.5%; inhibition of growth at 30 µM [23]: 56.7%; inhibition of growth at 100 µM [24]: 61.5%
2 | N/C(=N\NC(=S)N1CCSCC1)c1ccccn1 | 8.8 µM | 6.7 µM | 0.76 µM | 7.8 µM | 34% | 80% | 83.9% | 86% | 87.8% | 31.7% | 37.2% | 61.4% | 81.3% | 80.8% | 25.1% | 39.7% | 54.5% | 80.6% | 88.7% | 16.3% | inhibition of growth at 3 µM [21]: 29%; inhibition of growth at 10 µM [22]: 54.3%; inhibition of growth at 30 µM [23]: 72.6%; inhibition of growth at 100 µM [24]: 72.4%
3 | Cc1ccnc(/C(N)=N/NC(=S)N2CCCCCC2)c1 | 6.9 µM | 8 µM | 0.8 µM | 7 µM | 61.9% | 70% | 70.6% | 76.5% | 77% | 36.3% | 36.1% | 55.5% | 63.4% | 71% | 43.2% | 41.9% | 55.8% | 69.9% | 91.6% | 18.2% | inhibition of growth at 3 µM [21]: 36.3%; inhibition of growth at 10 µM [22]: 60.3%; inhibition of growth at 30 µM [23]: 75.9%; inhibition of growth at 100 µM [24]: 65.4%
4 | N/C(=N\NC(=S)N1CCSCC1)c1ccc(F)cn1 | 21.4 µM | 1.2 µM | 0.9 µM | 1.7 µM | 55.1% | 62.2% | 70.9% | 78.7% | 83.2% | 48.7% | 61.2% | 61.8% | 84.6% | 86.6% | 19.6% | 62.9% | 70.5% | 81.7% | 88.1% | 30.6% | inhibition of growth at 3 µM [21]: 35.4%; inhibition of growth at 10 µM [22]: 38.1%; inhibition of growth at 30 µM [23]: 58.8%; inhibition of growth at 100 µM [24]: 65.7%
